Diaph inh CS: diaphorase inhibition or chemical oxidation counter-screen | diaphorase resazurin-to-resorufin fluorescence, NADH, 16 min; bacterial (C. kluyveri) enzyme, not human | inhibition, % at 20 µM | hit rate 0.69% among 190,000 | AID 1217;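 active = primary screen inhibition at 20 µM above a set limit, cut at about 50% in these data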
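Test system: diaphorase enzyme from Clostridium kluyveri; amount: diaphorase at 0.14 U/mL in enzyme working solution; detection: fluorescence of resorufin formed from resazurin, Ex 544/Em 590 nm; times: reaction incubation of 16 min at room temperature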
Diaph act CS: activates diaphorase or chemically reduces, flagging diaphorase assay artifacts. Diaphorase/resazurin coupled assay, resorufin fluorescence, 16 min; hits give high values; 1 = vehicle wells, 0 = NADH-free wells. activation factor at 20 µM. hit rate 0.005% among 190,000. AID 1229;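 active = diaphorase activity raised at least twofold by the compound at 20 µM; inactive = activation factor below 2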
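Material: purified diaphorase enzyme from Clostridium kluyveri / Medium: HEPES pH 7.4 buffer with MgCl2 and Tween 20 / Schedule: enzyme reaction of 16 min at room temperature / Measured by: resorufin fluorescence, excitation 544 nm, emission 590 nm / Evaluation: rise in resorufin formation, marking diaphorase activation or chemical reduction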
PMI activator: increases human mannose-6-phosphate isomerase activity | purified human PMI, coupled resazurin fluorescence, 20 min; hits give high values; 1 = vehicle control, 0 substrate-free wells | P34949 | activation factor at 20 µM | hit rate 0.005% among 190,000 | AID 1214;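 active = activation factor of 2 or more at 20 µM, relative to plate controls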
Target sequence (P34949 whole entry, looked up): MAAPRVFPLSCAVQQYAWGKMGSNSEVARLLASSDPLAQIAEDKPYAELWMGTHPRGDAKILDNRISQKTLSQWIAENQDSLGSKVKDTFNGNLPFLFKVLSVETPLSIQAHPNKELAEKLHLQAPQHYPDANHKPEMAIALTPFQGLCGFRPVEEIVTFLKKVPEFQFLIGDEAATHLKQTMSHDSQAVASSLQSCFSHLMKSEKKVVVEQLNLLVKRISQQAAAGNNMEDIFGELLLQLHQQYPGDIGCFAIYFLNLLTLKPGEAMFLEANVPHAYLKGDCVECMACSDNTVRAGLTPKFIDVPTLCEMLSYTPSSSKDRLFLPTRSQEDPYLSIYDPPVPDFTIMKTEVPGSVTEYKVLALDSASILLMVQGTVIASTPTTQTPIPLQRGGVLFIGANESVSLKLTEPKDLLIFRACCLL
G6PDH counter: L. mesenteroides G6PDH inhibition counter-screen. AID 1020. Purified L. mesenteroides G6PDH, diaphorase/resazurin coupled fluorescence, 45 min. inhibition, % at 5 µM. hit rate 0.12% among 200,000; in the data active = inhibition above about 50%
PMI act hi M6P: increases human PMI activity with near-saturating mannose 6-phosphate. P34949. coupled PMI enzyme assay, resazurin fluorescence, 20 min; hits give high values; 1 = untreated enzyme, 0 = substrate-free blank. activation factor at 20 µM. hit rate 0.34% among 190,000;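 active = activation factor of 2 or more at 20 µM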
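Test system: human phosphomannose isomerase with PGI, G6PDH, diaphorase coupling enzymes / Doses: 20 µM compound, 1% DMSO / Times: enzyme reaction with compound 20 min at room temperature / Measured by: Diaphorase-driven resazurin-to-resorufin fluorescence, excitation 544, emission 590 nm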
Hits are given with their value; n = inactive. Shown are actives, neighbours in structure and some others; about 1.1% of the full set was active somewhere.

SMILES | Diaph inh CS | Diaph act CS | PMI activator | G6PDH counter | PMI act hi M6P
COc1ccc(C(=O)/C=C\N2CCOCC2)cc1 | n | n | n | n | n
CCSc1oc(-c2ccco2)nc1S(=O)(=O)c1ccc(F)cc1 | n | n | n | n | n
Cc1c(N=C2C=CC(=O)c3ccccc32)c(=O)n(-c2ccccc2)n1C | 58 | n | n | n | n
Cc1ncc(CO)c(/C=N/NC(=O)c2cc(O)c(O)c(O)c2)c1O | 59.7 | n | n | n | n
Cn1cc2ccc(N)cc2n1 | 70 | n | n | 54 | n
CCOc1ccccc1N1CSC2=C(C#N)C(c3c(OC)ccc4ccccc34)CC(=O)N2C1 (stereo not given) | 66.7 | n | n | n | n
CCCCNC(=O)C1CCCN1C(=O)Nc1ccccc1 (stereo not given) | n | n | n | n | n
N#C/C(=C/c1ccc(-c2cc(C(=O)O)cc(C(=O)O)c2)o1)c1nc2ccccc2s1 | 61.3 | n | n | n | n
CCCn1c(N)c(C(=O)CN2CCc3ccccc3C2)c(=O)n(C)c1=O | n | n | n | n | n
NC(=O)c1cc2ccccc2o/c1=N/NC(=O)c1cccs1 | 69.3 | n | n | n | n
O=C(CSc1ccc2nnc(-c3ccc(F)cc3)n2n1)N1CCCc2ccccc21 | 58.9 | n | n | n | n
CCOC(=O)Cc1ccc(NCc2ccc(Cl)cc2)cc1 | n | n | n | n | n
CC(C)[C@H](NC(=O)NCCc1ccc(Cl)cc1)C(=O)O | n | n | n | n | n
Cc1cccc2cc(-c3ccccc3)c(-c3ccccc3)c[n+]12 | n | n | n | n | n
COc1cc(/C=C(\C#N)c2nc3ccccc3s2)cc([N+](=O)[O-])c1O | 85.4 | n | n | n | n
Cc1ccc(-c2c3c(nc4sc(C(N)=O)c(N)c24)CCCC3)o1 | n | n | n | n | n
CC(C)[C@H](NC(N)=O)C(=O)NCCc1ccc(Cl)cc1 | 66.8 | n | n | n | n
CC(C)c1cccc(C(C)C)c1NC(=O)COC(=O)C1=COCCO1 | n | n | n | n | n
Oc1ccc(Cl)cc1C1=NNC(c2ccc(Cl)cc2)C1 (stereo not given) | n | n | n | n | n
COc1ccc(-c2csc(NC(=O)c3ccccc3NS(=O)(=O)c3ccc(F)c(F)c3)n2)cc1 | 53.4 | n | n | n | n
COc1ccc2c(C)cc(=S)[nH]c2c1 | n | n | n | n | 2.5
C#Cc1ccc([C@H]2C=C(C(=O)N3CCN(Cc4ccc5c(c4)OCO5)CC3)O[C@@H](OCC)[C@@H]2CCCO)cc1 | 55.4 | n | n | n | n
CCOc1c(Cl)cc(CNc2ccc(N3CCCC3)cc2)cc1OC | 74.4 | n | n | n | n
c1cnc2c(c1)ccc1cccnc12 | n | n | n | 52.7 | n
Cc1ccc(-c2csc3nc[nH]c(=S)c23)cc1C | 58.9 | n | n | n | n
SMILES | Diaph inh CS | Diaph act CS | PMI activator | G6PDH counter | PMI act hi M6P
O=C(c1ccc2snnc2c1)N1CCSCC1 | n | n | n | n | 2.6
CCOC(=O)c1ccc2c(c1)C1C=CCC1C(C(=O)O)N2 (stereo not given) | 61.7 | n | n | n | n
CC(=O)Oc1ccc2c(=O)c(Oc3ccccc3)c(C)oc2c1OC(C)=O | 65 | n | n | n | n
Cc1ccc2cc(C#N)c(NCCNC(=O)C3CCC3)nc2c1C | n | n | n | n | n
O=C(CSc1nnc(Cc2cc(=O)[nH]c(=O)[nH]2)n1-c1ccccc1)N1CCCCC1 | n | n | n | n | n
Cn1c(CNc2ccccc2)nc2ccccc21 | n | n | n | n | n
COCCCNC(=S)NCCCNc1nc2cc3c(cc2cc1C#N)OCO3 | n | n | n | n | 2.1
O=[N+]([O-])c1c(NCCO)cc(N2CCCCC2)c2nonc12 | 52 | n | n | n | n
COc1ccc(NCC(=O)N/N=C/c2cc([N+](=O)[O-])ccc2N2CCCC2)cc1 | n | n | n | n | n
Nc1[nH]nc2nc3ccccc3cc12 | n | n | n | n | 2.2
COc1ccc2cc(C(N)=O)/c(=N/NC(=O)c3ccco3)oc2c1 | 76.5 | n | n | n | n
